Data: ChEMBL document CHEMBL4020823, “Highly Selective, Potent, and Oral mTOR Inhibitor for Treatment of Cancer as Autophagy Inducer” (J Med Chem, 2018)
Activity calls are given as the source filed them. The calls are words filed in the database; no cut-off is given here.

What was measured:
[1] = Clearance in Sprague-Dawley rat at 20 mg/kg, po administered as single dose by HPLC analysis; type: ADME, organism-based; settings: in vivo
Outline: (§1)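 Rats fasted overnight, then given one 20 mg/kg dose either iv or po. Blood was collected and centrifuged at once to obtain plasma. Plasma drug levels were measured by HPLC, and PK parameters were derived from the concentration-time data.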

HeLa [2] = assay: Induction of autophagy in human HeLa cells assessed as increase in LC3-2 puncta level after 48 hrs by immunofluorescence staining based microscopic analysis; type: functional, cell-based
Outline: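 Cells were grown on glass coverslips and exposed to inhibitor for 48 h. They were fixed in 4% paraformaldehyde, permeabilized with 0.15% Triton X-100 and blocked in 4% BSA/PBS for 1 h. Anti-LC3B was applied overnight at 1:200, followed by FITC secondary and DAPI nuclear stain. LC3B-II puncta were counted by fluorescence microscopy.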

HeLa [3] = assay: Inhibition of mTORC1 in human HeLa cells assessed as reduction in 4E-BP1 phosphorylation at Thr37/46 residues at 0.5 to 1 uM by Western blot analysis; type: cell-based
Outline: (§2)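 Cells treated with the indicated concentrations, then whole-cell lysates immunoblotted. mTORC1 activity read as S6 and 4E-BP1 phosphorylation; mTORC2 activity read as AKT Ser473 phosphorylation. Blocking in 5% skim milk, primary antibodies at 4 °C overnight, peroxidase-conjugated secondary, ECL detection.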

[4] = molecular target: DNA-dependent protein kinase catalytic subunit (Homo sapiens, UniProt P78527); assay: Inhibition of full length recombinant human DNA-PK
[5] = molecular target: PI3-kinase p110-alpha/p85-alpha (Homo sapiens) (UniProt P27986+P42336); assay: Inhibition of full length recombinant human PI3K p110alpha/p85alpha at 1 uM relative to control; type: protein-complex assay
Outline: (§3)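 Eurofins KinaseProfiler panel with compound at a single 1 μM concentration. ATP at the Km of each kinase. Result is % inhibition, mean of two independent experiments.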

T47D [6] = assay: Antitumor activity against human T47D cells xenografted in BALB/c nude mouse assessed as tumor weight at 60 mg/kg, po administered via gavage after 3 weeks (reference value: 1.23 g); type: functional
MCF7 = assay: Growth inhibition of human MCF7 cells after 72 hrs by CCK8 assay; type: functional, cell-based; settings: MCF7, 72 h
Outline: (§4)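 Cells were seeded at 2000–3000 per well and grown 24 h in serum-containing medium. They were then exposed to serially diluted compound for 72 h at 37 °C, 5% CO2. CCK8 reagent was added for 1–4 h and absorbance read at 450 nm. Inhibition = (AC − AS)/(AC − Ab) × 100%. IC50 is the average of at least three independent determinations.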

[7] = tested on: PI3-kinase p110-alpha/p85-alpha (Homo sapiens), P27986+P42336 [E545K]; assay: Inhibition of full length recombinant human p85alpha/PI3K p110alpha E545K mutant at 1 uM relative to control; outline: as §3
OVCAR-5 = assay: Growth inhibition of human OVCAR5 cells after 72 hrs by CCK8 assay; type: functional, cell-based; settings: OVCAR-5, 72 h; outline: as §4
T47D [8] = assay: Induction of autophagy in human T47D cells assessed as increase in LC3-2 level at 0.25 to 0.5 uM after 48 hrs by Western blot analysis; type: functional, cell-based
Outline: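 Cells treated with test agents at several concentrations for 2 days (48 h). LC3B-II detected by Western blot on lysates, with β-actin as internal control. Membranes blocked in 5% skim milk, primary antibodies at 4 °C overnight, peroxidase-conjugated anti-mouse or anti-rabbit IgG secondary, ECL detection.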

Mus musculus [9] = species: Mus musculus; assay: Inhibition of full length recombinant mouse PI3K p110alpha/p65alpha at 1 uM relative to control; outline: as §3
ATR/ATRIP (Homo sapiens) = ATR/ATRIP (Homo sapiens) (UniProt Q13535+Q8WXE1); assay: Inhibition of full length recombinant human ATR /ATRIP at 1 uM relative to control; type: protein-complex assay; outline: as §3
Chain of ATR/ATRIP (Homo sapiens) (Q13535 whole entry, looked up): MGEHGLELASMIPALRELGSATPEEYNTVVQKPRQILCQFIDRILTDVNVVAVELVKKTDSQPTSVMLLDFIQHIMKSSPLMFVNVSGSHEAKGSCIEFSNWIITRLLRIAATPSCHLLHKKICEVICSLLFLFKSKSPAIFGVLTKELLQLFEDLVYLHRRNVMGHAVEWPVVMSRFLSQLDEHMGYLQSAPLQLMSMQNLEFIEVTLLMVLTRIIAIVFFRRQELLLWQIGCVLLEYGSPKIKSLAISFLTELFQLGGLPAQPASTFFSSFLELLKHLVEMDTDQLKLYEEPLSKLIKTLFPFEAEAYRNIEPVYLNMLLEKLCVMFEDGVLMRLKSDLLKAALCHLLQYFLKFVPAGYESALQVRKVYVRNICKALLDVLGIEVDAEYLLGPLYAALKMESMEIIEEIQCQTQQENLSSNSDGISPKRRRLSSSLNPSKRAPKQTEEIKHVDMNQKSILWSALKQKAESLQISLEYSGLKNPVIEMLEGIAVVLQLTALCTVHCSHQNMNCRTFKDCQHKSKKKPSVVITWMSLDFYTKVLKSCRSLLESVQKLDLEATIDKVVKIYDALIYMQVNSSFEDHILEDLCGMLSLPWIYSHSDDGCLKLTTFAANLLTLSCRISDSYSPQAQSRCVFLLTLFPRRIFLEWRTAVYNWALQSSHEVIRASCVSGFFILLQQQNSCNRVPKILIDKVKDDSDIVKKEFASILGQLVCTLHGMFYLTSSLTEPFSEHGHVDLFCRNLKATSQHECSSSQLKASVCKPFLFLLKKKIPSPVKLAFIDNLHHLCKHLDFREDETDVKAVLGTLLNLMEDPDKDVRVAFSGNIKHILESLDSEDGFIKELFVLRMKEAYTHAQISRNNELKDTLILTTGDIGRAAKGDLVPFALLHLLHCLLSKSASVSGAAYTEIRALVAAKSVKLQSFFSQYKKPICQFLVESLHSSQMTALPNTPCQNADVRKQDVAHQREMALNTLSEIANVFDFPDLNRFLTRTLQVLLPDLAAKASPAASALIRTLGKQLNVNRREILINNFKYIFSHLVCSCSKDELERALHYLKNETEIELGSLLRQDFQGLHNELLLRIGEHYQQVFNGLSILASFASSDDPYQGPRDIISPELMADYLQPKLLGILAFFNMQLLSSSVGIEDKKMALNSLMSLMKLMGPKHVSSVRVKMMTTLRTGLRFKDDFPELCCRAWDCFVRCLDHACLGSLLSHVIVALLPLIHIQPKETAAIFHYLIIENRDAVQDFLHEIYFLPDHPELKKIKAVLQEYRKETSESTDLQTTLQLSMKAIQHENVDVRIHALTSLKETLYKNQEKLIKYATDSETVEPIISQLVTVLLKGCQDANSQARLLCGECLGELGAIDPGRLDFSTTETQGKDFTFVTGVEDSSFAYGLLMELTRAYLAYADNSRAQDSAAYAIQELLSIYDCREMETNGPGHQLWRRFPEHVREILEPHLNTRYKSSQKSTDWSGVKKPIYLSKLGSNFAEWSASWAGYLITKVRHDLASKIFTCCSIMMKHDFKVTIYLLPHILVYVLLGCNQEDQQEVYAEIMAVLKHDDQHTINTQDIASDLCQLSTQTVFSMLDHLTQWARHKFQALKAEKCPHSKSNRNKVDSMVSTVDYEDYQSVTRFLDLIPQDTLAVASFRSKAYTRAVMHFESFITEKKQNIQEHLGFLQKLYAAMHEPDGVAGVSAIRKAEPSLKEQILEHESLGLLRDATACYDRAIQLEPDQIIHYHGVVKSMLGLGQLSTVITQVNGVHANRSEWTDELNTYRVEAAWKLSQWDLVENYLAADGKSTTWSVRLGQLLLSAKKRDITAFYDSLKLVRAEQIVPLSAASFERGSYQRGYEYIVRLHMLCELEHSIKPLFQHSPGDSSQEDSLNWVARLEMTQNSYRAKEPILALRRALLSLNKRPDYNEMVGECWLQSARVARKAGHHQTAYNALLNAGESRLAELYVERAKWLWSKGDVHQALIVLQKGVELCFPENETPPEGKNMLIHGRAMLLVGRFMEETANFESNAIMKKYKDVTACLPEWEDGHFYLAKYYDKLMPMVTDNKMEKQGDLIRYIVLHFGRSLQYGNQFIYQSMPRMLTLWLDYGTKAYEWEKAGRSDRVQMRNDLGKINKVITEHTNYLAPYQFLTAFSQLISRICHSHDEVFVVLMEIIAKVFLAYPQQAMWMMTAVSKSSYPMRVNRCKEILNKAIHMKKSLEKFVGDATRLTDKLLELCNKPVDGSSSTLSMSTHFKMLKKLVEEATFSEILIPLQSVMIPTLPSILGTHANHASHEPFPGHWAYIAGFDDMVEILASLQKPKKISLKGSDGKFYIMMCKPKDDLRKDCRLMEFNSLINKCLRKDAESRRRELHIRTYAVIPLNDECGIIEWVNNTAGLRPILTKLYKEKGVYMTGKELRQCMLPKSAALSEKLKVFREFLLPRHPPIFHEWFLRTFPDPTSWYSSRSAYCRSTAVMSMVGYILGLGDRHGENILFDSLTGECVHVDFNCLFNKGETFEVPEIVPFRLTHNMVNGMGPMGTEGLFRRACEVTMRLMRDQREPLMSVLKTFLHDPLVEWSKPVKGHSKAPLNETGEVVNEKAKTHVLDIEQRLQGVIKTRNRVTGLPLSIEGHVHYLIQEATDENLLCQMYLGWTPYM
Chain of ATR/ATRIP (Homo sapiens) (Q8WXE1 whole entry, looked up): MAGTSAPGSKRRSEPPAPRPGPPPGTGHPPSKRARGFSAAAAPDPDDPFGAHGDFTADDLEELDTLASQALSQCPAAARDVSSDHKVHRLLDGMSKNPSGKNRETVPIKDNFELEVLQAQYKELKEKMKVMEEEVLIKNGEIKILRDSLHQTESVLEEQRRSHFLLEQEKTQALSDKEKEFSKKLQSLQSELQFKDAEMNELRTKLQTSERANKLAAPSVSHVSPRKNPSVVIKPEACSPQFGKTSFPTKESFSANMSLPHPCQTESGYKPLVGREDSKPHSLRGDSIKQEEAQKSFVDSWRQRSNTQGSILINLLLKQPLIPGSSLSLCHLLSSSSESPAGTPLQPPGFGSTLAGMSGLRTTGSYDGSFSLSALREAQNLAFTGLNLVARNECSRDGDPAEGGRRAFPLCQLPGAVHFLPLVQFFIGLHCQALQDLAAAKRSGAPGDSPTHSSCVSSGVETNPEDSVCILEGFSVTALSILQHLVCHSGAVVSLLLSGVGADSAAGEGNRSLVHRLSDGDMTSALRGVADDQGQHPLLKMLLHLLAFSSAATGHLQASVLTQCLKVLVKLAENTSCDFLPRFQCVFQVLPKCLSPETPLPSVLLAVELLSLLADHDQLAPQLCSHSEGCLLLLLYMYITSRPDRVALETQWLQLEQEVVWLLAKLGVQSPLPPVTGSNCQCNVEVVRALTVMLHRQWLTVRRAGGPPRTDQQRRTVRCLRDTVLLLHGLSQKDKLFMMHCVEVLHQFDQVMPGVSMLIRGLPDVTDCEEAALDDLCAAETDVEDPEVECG

Homo sapiens [10] = species: Homo sapiens; assay: Inhibition of mTORC1 in human MDA-MB-231 cells assessed as reduction in 4E-BP1 phosphorylation at Thr37/46 residues at 0.25 to 0.5 uM by Western blot analysis; type: cell-based; outline: as §2
Homo sapiens [11] = species: Homo sapiens; assay: Inhibition of mTORC1 in human T47D cells assessed as reduction in 4E-BP1 phosphorylation at Thr37/46 residues at 0.25 to 0.5 uM by Western blot analysis; type: cell-based; outline: as §2
T47D [12] = assay: Cell cycle arrest in human T47D cells assessed as accumulation at G0/G1 phase at 0.25 to 0.5 uM after 24 hrs by propidium iodide-staining based flow cytometric analysis; type: functional
Outline: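 Cells were seeded at 5 × 10^5 cells/mL. At 24 h after plating they were treated with increasing concentrations for 24 h, washed in PBS, and fixed in ice-cold 70% ethanol for at least 24 h. They were stained with propidium iodide plus RNase A for 30 min at 37 °C and analysed by flow cytometry for phase distribution.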

SiHa = assay: Induction of autophagy in human SiHa cells assessed as increase in LC3-2 puncta level after 48 hrs by immunofluorescence staining based microscopic analysis; type: functional, cell-based
Outline: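 Cells seeded on glass coverslips in complete 1640 or DMEM and incubated with inhibitors at different concentrations for 48 h. Fixed in 4% paraformaldehyde, permeabilized with 0.15% Triton X-100, blocked in 4% BSA/PBS for 1 h at room temperature. Anti-LC3B (1:200) overnight, then FITC-conjugated secondary, DAPI nuclear stain. LC3B-II puncta viewed by fluorescence microscopy.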

Mus musculus [13] = assay: Down regulation of 4E-BP1 phosphorylation at Thr37/46 residues in human T47D cells xenografted in BALB/c nude mouse administered via oral gavage after 3 weeks by hematoxylin and eosine staining based light microscopic assay; type: functional, cell-based
Outline: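 Tumours from the oral 3-week T-47D xenograft study were formalin-fixed, paraffin-embedded and cut into 5 μm sections. Sections were deparaffinized, rehydrated and incubated overnight at 4 °C with phospho-specific primary antibody at 1:100. Biotin secondary was applied for 1 h at room temperature, then ABC-peroxidase/DAB with hematoxylin counterstain. Sections were viewed by light microscopy.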

T47D [14] = assay: Growth inhibition of human T47D cells after 72 hrs by CCK8 assay; type: functional, cell-based; outline: as §4
T47D [15] = assay: Antitumor activity against human T47D cells xenografted in BALB/c nude mouse assessed as decrease in tumor growth administered via oral gavage after 3 weeks; type: functional, cell-based
Homo sapiens [16] = species: Homo sapiens; assay: Inhibition of mTORC1 in human SiHa cells assessed as reduction in S6 phosphorylation at Ser 240/244 residues at 0.25 to 0.5 uM by Western blot analysis; type: cell-based; outline: as §2
Mus musculus [17] = species: Mus musculus; assay: Inhibition of full length recombinant mouse p85alpha/PI3K p110alpha E542K mutant at 1 uM relative to control; outline: as §3
[18] = Cmax in Sprague-Dawley rat at 20 mg/kg, iv administered as single dose by HPLC analysis; type: ADME, organism-based; parameters: dose 20 mg/kg, route intravenous; settings: in vivo; outline: as §1
SK-OV-3 = assay: Growth inhibition of human SKOV3 cells after 72 hrs by CCK8 assay; type: functional, cell-based; settings: SK-OV-3, 72 h; outline: as §4
[19] = Tmax in Sprague-Dawley rat at 20 mg/kg, po administered as single dose by HPLC analysis; type: ADME, organism-based; settings: in vivo
Outline: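 Rats fasted overnight, then given a single 20 mg/kg dose either iv or po. Blood collected and centrifuged immediately to obtain plasma. Plasma drug levels measured by HPLC, and pharmacokinetic parameters derived from both routes.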

For `N#CCN1CCC(n2c(=O)cnc3cnc4ccc(-c5ccc(N)nc5)cc4c32)CC1`, which CL/F [1] is on record?
The CL/F was 3.51 L/h/kg.

And the Activity (HeLa [2])?
Its Activity is “Dose-dependent effect”.

What about the inhibition (HeLa [3]) of the same compound?
Its inhibition is “Active”.

And the IC50 [4]?
Its IC50 is 0.026 µM.

What about the inhibition [5] of the same compound?
Its inhibition is 10%.

And the Activity (T47D [6])?
Its Activity is 0.194 g.

And the IC50 (MCF7)?
The IC50 was 0.103 µM.

What about the inhibition [7] of the same compound?
Its inhibition is 13%.

What about the IC50 (OVCAR-5) of the same compound?
Its IC50 is 2.83 µM.

What about the Activity (T47D [8]) of the same compound?
Its Activity is “Active”.

What about the inhibition (Mus musculus [9]) of the same compound?
Its inhibition is 9%.

What about the inhibition (ATR/ATRIP (Homo sapiens)) of the same compound?
The inhibition was 24%.

And the inhibition (Homo sapiens [10])?
Its inhibition is “Active”.

And the inhibition (Homo sapiens [11])?
Its inhibition is “Active”.

What about the Activity (T47D [12]) of the same compound?
The Activity was “Active”.

And the Activity (SiHa)?
The Activity was “Dose-dependent effect”.

What about the Activity (Mus musculus [13]) of the same compound?
Its Activity is “Dose-dependent effect”.

And the IC50 (T47D [14])?
Its IC50 is 0.205 µM.

And the TGI (T47D [15])?
The TGI was “Dose-dependent effect”.

And the inhibition (Homo sapiens [16])?
The inhibition was “Active”.

What about the inhibition (Mus musculus [17]) of the same compound?
The inhibition was 10%.

What about the Cmax [18] of the same compound?
Its Cmax is 4.47 µg/mL.

What about the IC50 (SK-OV-3) of the same compound?
Its IC50 is 1.85 µM.

What about the Tmax [19] of the same compound?
The Tmax was 3 h.
